In ChEMBL document CHEMBL1143019, “Hybrid molecules of estrone: new compounds with potential antibacterial, antifungal, and antiproliferative activities” (2007):
≈ marks a conversion by molar mass, not a printed value.

Experiments:
K562 = assay: Antiproliferative activity against human K562 cells after 72 hrs; format: functional; conditions: K562, 72 h
In short: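 About 10,000 suspension cells per well in RPMI 1640 with 10% heat-inactivated FBS and penicillin/streptomycin, without HEPES. Exposed to 10 concentrations for 72 h at 37 °C in humidified 5% CO₂. Wells diluted 1:50 in CASYTON and counted electronically, each result the mean of three successive counts. GI50 is where the concentration–response curve crosses 50% of control cell count.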

[1] = test system: Mycobacterium tuberculosis; assay: Antimicrobial activity against Mycobacterium tuberculosis My 331/88 after 21 days; format: functional; conditions: 504 h
Mycobacterium kansasii [2] = assay: Antimicrobial activity against Mycobacterium kansasii My 235/80 after 14 days; format: functional; conditions: 336 h
In short: (§1)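 Run in Šula semisynthetic liquid medium containing bovine serum. Compounds added as DMSO solutions at final concentrations of […]. Each strain was also inoculated onto Löwenstein–Jensen medium to control inoculum sterility and growth.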

[3] = test system: Mycobacterium tuberculosis; assay: Antimicrobial activity against Mycobacterium tuberculosis My 331/88 after 14 days; format: functional; conditions: 336 h
L929 = assay: Antiproliferative activity against mouse L929 cells after 72 hrs; format: functional; conditions: L929, 72 h
In short: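 About 10,000 adherent cells per well in RPMI 1640 with 10% heat-inactivated FBS and penicillin/streptomycin, without HEPES. Exposed to 10 concentrations for 72 h at 37 °C in humidified 5% CO₂. Monolayers fixed with glutaraldehyde, stained 15 min with 0.05% methylene blue, and eluted with 0.33 N HCl; OD read at 630 nm. GI50 derived from dose–response curves relative to control.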

Mycobacterium kansasii [4] = assay: Antimicrobial activity against Mycobacterium kansasii My 235/80 after 21 days; format: functional; conditions: 504 h; in short: as §1
Mycobacterium kansasii [5] = assay: Antimicrobial activity against Mycobacterium kansasii My 6509/96 after 14 days; format: functional; conditions: 336 h; in short: as §1
Mycobacterium kansasii [6] = assay: Antimicrobial activity against Mycobacterium kansasii My 6509/96 after 7 days; format: functional; conditions: 168 h; in short: as §1
Mycobacterium avium [7] = assay: Antimicrobial activity against Mycobacterium avium My 330/88 after 21 days; format: functional; conditions: 504 h
Mycobacterium avium [8] = assay: Antimicrobial activity against Mycobacterium avium My 330/88 after 14 days; format: functional; conditions: 336 h
HeLa = assay: Cytotoxicity against human HeLa cells after 72 hrs; format: functional; conditions: for CC50: Homo sapiens, HeLa, 72 h
In short: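 About 10,000 cells per well in RPMI 1640 were preincubated 48 h without compound. The 10 test concentrations were then applied onto the monolayers and incubated 72 h at 37 °C in humidified 5% CO₂. Monolayers fixed with glutaraldehyde, stained with 0.05% methylene blue, and eluted with 0.33 N HCl; optical density measured at 630 nm.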

Mycobacterium kansasii [9] = assay: Antimicrobial activity against Mycobacterium kansasii My 235/80 after 7 days; format: functional; conditions: 168 h; in short: as §1
Mycobacterium kansasii [10] = assay: Antimicrobial activity against Mycobacterium kansasii My 6509/96 after 21 days; format: functional; conditions: 504 h; in short: as §1
Pichia kudriavzevii [11] = assay: Antifungal activity against Candida krusei E28 after 48 hrs; format: functional
In short: (§2)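 Modified NCCLS M27-A broth microdilution with clinical isolates subcultured on Sabouraud dextrose agar. Suspensions diluted 1:50 in RPMI 1640 to give a final inoculum of 0.5–2.5×10³ CFU/mL for yeasts or 0.5–5×10⁴ CFU/mL for molds. The RPMI had L-glutamine, no bicarbonate, and 0.165 M MOPS to pH 7.0. Twofold dilutions from 250 to 0.49. Plates held at 35 °C, humid, without agitation. MIC is the lowest concentration giving ≥80% inhibition versus drug-free control, read at 24 and 48 h.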

Lichtheimia corymbifera [12] = assay: Antifungal activity against Absidia corymbifera 272 after 48 hrs; format: functional; in short: as §2
Trichophyton benhamiae [13] = assay: Antifungal activity against Trichophyton mentagrophytes 445 after 120 hrs; format: functional, Arthroderma benhamiae
In short: (§3)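 Same modified M27-A microdilution with the mold inoculum of 0.5–5×10⁴ CFU/mL. Medium was RPMI 1640 with L-glutamine, no bicarbonate, and 0.165 M MOPS at pH 7.0. Twofold dilutions from 250 to 0.49. Incubated at 35 °C in a humid atmosphere.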

Candida albicans [14] = assay: Antifungal activity against Candida albicans ATCC 44859 after 48 hrs; format: functional; conditions: ATCC 44859, 48 h; in short: as §2
Nakaseomyces glabratus [15] = assay: Antifungal activity against Candida glabrata 20/I after 24 hrs; format: functional; in short: as §2
Lichtheimia corymbifera [16] = assay: Antifungal activity against Absidia corymbifera 272 after 24 hrs; format: functional; in short: as §2
Aspergillus fumigatus [17] = assay: Antifungal activity against Aspergillus fumigatus 231 after 48 hrs; format: functional; in short: as §2
Candida tropicalis [18] = assay: Antifungal activity against Candida tropicalis 156 after 24 hrs; format: functional; in short: as §2
Pichia kudriavzevii [19] = assay: Antifungal activity against Candida krusei E28 after 24 hrs; format: functional; in short: as §2
Candida tropicalis [20] = assay: Antifungal activity against Candida tropicalis 156 after 48 hrs; format: functional; in short: as §2
Candida albicans [21] = assay: Antifungal activity against Candida albicans ATCC 44859 after 24 hrs; format: functional; conditions: ATCC 44859, 24 h; in short: as §2
Trichosporon beigelii [22] = assay: Antifungal activity against Trichosporon beigelii 1188 after 24 hrs; format: functional; in short: as §2
Nakaseomyces glabratus [23] = assay: Antifungal activity against Candida glabrata 20/I after 48 hrs; format: functional; in short: as §2
Trichosporon beigelii [24] = assay: Antifungal activity against Trichosporon beigelii 1188 after 48 hrs; format: functional; in short: as §2
Aspergillus fumigatus [25] = assay: Antifungal activity against Aspergillus fumigatus 231 after 24 hrs; format: functional; in short: as §2
Trichophyton benhamiae [26] = assay: Antifungal activity against Trichophyton mentagrophytes 445 after 72 hrs; format: functional, Arthroderma benhamiae; in short: as §3

SMILES	GI50 (K562) [µg/mL]	GI50 (L929) [µg/mL]	CC10 (HeLa) [µg/mL]	CC50 (HeLa) [µg/mL]	MIC (Pichia kudriavzevii [11]) [µM]	MIC (Lichtheimia corymbifera [12]) [µM]	MIC (Trichophyton benhamiae [13]) [µM]	MIC (Candida albicans [14]) [µM]	MIC (Nakaseomyces glabratus [15]) [µM]	MIC (Lichtheimia corymbifera [16]) [µM]	MIC (Aspergillus fumigatus [17]) [µM]	MIC (Candida tropicalis [18]) [µM]	MIC (Pichia kudriavzevii [19]) [µM]	MIC (Candida tropicalis [20]) [µM]	MIC (Candida albicans [21]) [µM]	MIC (Trichosporon beigelii [22]) [µM]	MIC (Nakaseomyces glabratus [23]) [µM]	MIC (Trichosporon beigelii [24]) [µM]	MIC (Aspergillus fumigatus [25]) [µM]	further results
Cc1ccc(-n2nnnc2S)cc1	42.8 (≈ 223 µM)	> 50	33 (≈ 172 µM)	> 50																MIC [1]: > 500 µM; MIC (Mycobacterium kansasii [2]): > 500 µM; MIC [3]: 500 µM (≈ 96.1 µg/mL); MIC (Mycobacterium kansasii [4]): > 500 µM; MIC (Mycobacterium kansasii [5]): 500 µM (≈ 96.1 µg/mL); MIC (Mycobacterium kansasii [6]): 500 µM (≈ 96.1 µg/mL); MIC (Mycobacterium avium [7]): > 500 µM; MIC (Mycobacterium avium [8]): 500 µM (≈ 96.1 µg/mL); MIC (Mycobacterium kansasii [9]): 500 µM (≈ 96.1 µg/mL); MIC (Mycobacterium kansasii [10]): > 500 µM
C[C@]12CC[C@@H]3c4ccc(OCCCCCCCSc5nnnn5-c5ccc(Cl)cc5)cc4CC[C@H]3[C@@H]1CCC2=O	> 50	> 50	50 (≈ 86.3 µM)	> 50	> 250	> 250	> 250	> 250	> 250	> 250	> 250	> 250	> 250	> 250	> 250	> 250	> 250	> 250	250 (≈ 145 µg/mL)	MIC (Trichophyton benhamiae [26]): > 250 µM
OC(Cn1cncn1)(Cn1cncn1)c1ccc(F)cc1F [FLUCONAZOLE]					104 (≈ 32 µg/mL)	> 250	52.2 (≈ 16 µg/mL)	1.6 (≈ 0.49 µg/mL)	13.1 (≈ 4.01 µg/mL)	> 250	> 250	1.6 (≈ 0.49 µg/mL)	52.2 (≈ 16 µg/mL)	> 250	0.8 (≈ 0.245 µg/mL)	3.3 (≈ 1.01 µg/mL)	52.2 (≈ 16 µg/mL)	6.5 (≈ 1.99 µg/mL)	> 250	
